Measured values: ChEMBL document CHEMBL4033643, “Synthesis and in vitro antitumour activity of crassalactone D, its stereoisomers and novel cinnamic ester derivatives” (Eur J Med Chem, 2017)
The source made the active and inactive calls. No cut-off for these calls is given here.

Tests used:
A549 = experiment: Cytotoxicity against human A549 cells assessed as reduction in cell viability after 72 hrs by MTT assay; format: functional, cell-based; conditions: A549, 72 h
K562 [1] = experiment: Induction of apoptosis in human K562 cells assessed as specific necrosis by Annexin V-FITC/propidium iodide staining based flow cytometry; format: functional; design: concentration or dose not given beside the values
K562 [2] = experiment: Cell cycle arrest in human K562 cells assessed as accumulation at G0/G1 phase at IC50 after 72 hrs by propidium iodide staining based flow cytometry (reference value: 38.48%); format: functional
K562 [3] = experiment: Cell cycle arrest in human K562 cells assessed as total cell levels at G0/G1 phase at IC50 after 72 hrs by propidium iodide staining based flow cytometry (reference value: 39.97%); format: functional
Jurkat = experiment: Cytotoxicity against human Jurkat cells assessed as reduction in cell viability after 72 hrs by MTT assay; format: functional, cell-based
K562 [4] = experiment: Induction of apoptosis in human K562 cells assessed as total late apoptotic cells by Annexin V-FITC/propidium iodide staining based flow cytometry (reference value: 0.77%); format: functional
K562 [5] = experiment: Cell cycle arrest in human K562 cells assessed as accumulation at S phase at IC50 after 72 hrs by propidium iodide staining based flow cytometry (reference value: 41.03%); format: functional
HeLa = experiment: Cytotoxicity against human HeLa cells assessed as reduction in cell viability after 72 hrs by MTT assay; format: functional, cell-based
MRC5 = experiment: Cytotoxicity against human MRC5 cells assessed as reduction in cell viability after 72 hrs by MTT assay; format: cell-based; conditions: MRC5, 72 h
K562 [6] = experiment: Induction of apoptosis in human K562 cells assessed as gated viable cells by Annexin V-FITC/propidium iodide staining based flow cytometry (reference value: 95.78%); format: functional
K562 [7] = experiment: Induction of apoptosis in human K562 cells assessed as specific apoptosis by Annexin V-FITC/propidium iodide staining based flow cytometry; format: functional; design: concentration or dose not given beside the values
K562 [8] = experiment: Induction of apoptosis in human K562 cells assessed as gated necrotic cells by Annexin V-FITC/propidium iodide staining based flow cytometry (reference value: 0.24%); format: functional
MCF7 = experiment: Cytotoxicity against human MCF7 cells assessed as reduction in cell viability after 72 hrs by MTT assay; format: functional, cell-based; conditions: MCF7, 72 h
K562 [9] = experiment: Cell cycle arrest in human K562 cells assessed as total cell levels at S phase at IC50 after 72 hrs by propidium iodide staining based flow cytometry (reference value: 36.49%); format: functional
K562 [10] = experiment: Cell cycle arrest in human K562 cells assessed as accumulation at sub G1 phase at IC50 after 72 hrs by propidium iodide staining based flow cytometry (reference value: 1.48%); format: functional
K562 [11] = experiment: Induction of apoptosis in human K562 cells assessed as total necrotic cells by Annexin V-FITC/propidium iodide staining based flow cytometry (reference value: 0.23%); format: functional
K562 [12] = experiment: Induction of apoptosis in human K562 cells assessed as total early apoptotic cells by Annexin V-FITC/propidium iodide staining based flow cytometry (reference value: 3.07%); format: functional
K562 [13] = experiment: Cytotoxicity against human K562 cells assessed as reduction in cell viability after 72 hrs by MTT assay; format: functional, cell-based; conditions: K562, 72 h
K562 [14] = experiment: Induction of apoptosis in human K562 cells assessed as gated late apoptotic cells by Annexin V-FITC/propidium iodide staining based flow cytometry (reference value: 0.88%); format: functional
MDA-MB-231 = experiment: Cytotoxicity against human MDA-MB-231 cells assessed as reduction in cell viability after 72 hrs by MTT assay; format: functional, cell-based; conditions: MDA-MB-231, 72 h
K562 [15] = experiment: Cell cycle arrest in human K562 cells assessed as total cell levels at M4 phase at IC50 after 72 hrs by propidium iodide staining based flow cytometry (reference value: 0.50%); format: functional
K562 [16] = experiment: Induction of apoptosis in human K562 cells assessed as decrease in Bcl-2 expression level by Western blot analysis; format: functional, cell-based
Summary of the method: (§1)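 Western blot of treated K562 cells for Bcl-2, Bax, activated caspase 3 and cleaved PARP (85 kDa fragment). Blots developed by ECL, with band expression quantified by densitometry against an untreated control sample.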

Raji = experiment: Cytotoxicity against human Raji cells assessed as reduction in cell viability after 72 hrs by MTT assay; format: functional, cell-based
K562 [17] = experiment: Induction of apoptosis in human K562 cells assessed as gated early apoptotic cells by Annexin V-FITC/propidium iodide staining based flow cytometry (reference value: 3.18%); format: functional
K562 [18] = experiment: Induction of apoptosis in human K562 cells assessed as total viable cells by Annexin V-FITC/propidium iodide staining based flow cytometry (reference value: 92.45%); format: functional
K562 [19] = experiment: Cell cycle arrest in human K562 cells assessed as total cell levels at G2/M phase at IC50 after 72 hrs by propidium iodide staining based flow cytometry (reference value: 14.31%); format: functional
HL-60 = experiment: Cytotoxicity against human HL60 cells assessed as reduction in cell viability after 72 hrs by MTT assay; format: functional, cell-based; conditions: HL-60, 72 h
K562 [20] = experiment: Induction of apoptosis in human K562 cells assessed as increase in Bax expression level by Western blot analysis; format: functional, cell-based; summary of the method: as §1
K562 [21] = experiment: Cell cycle arrest in human K562 cells assessed as accumulation at G2/M phase at IC50 after 72 hrs by propidium iodide staining based flow cytometry (reference value: 19.01%); format: functional

| SMILES | IC50 (A549) | Activity (K562 [1]) | Activity (K562 [2]) | Activity (K562 [3]) | IC50 (Jurkat) | Activity (K562 [4]) | Activity (K562 [5]) | IC50 (HeLa) | IC50 (MRC5) | Activity (K562 [6]) | Activity (K562 [7]) | Activity (K562 [8]) | IC50 (MCF7) | Activity (K562 [9]) | Activity (K562 [10]) | Activity (K562 [11]) | Activity (K562 [12]) | IC50 (K562 [13]) | Activity (K562 [14]) | IC50 (MDA-MB-231) | further results |
| --- | --- | --- | --- | --- | --- | --- | --- | --- | --- | --- | --- | --- | --- | --- | --- | --- | --- | --- | --- | --- | --- |
| O=C1C=C[C@@]2(C[C@H](O)[C@@H](c3ccccc3)O2)O1 | 21.3 µM | 4.8% | 39.26% | 29.6% | 0.34 µM | 3.69% | 35.2% | 2.12 µM | > 100 µM | 76.16% | 11.74% | 8.59% | 3.57 µM | 26.52% | 1.26% | 2.81% | 1.3% | 0.54 µM | 11.28% | > 100 µM | Activity (K562 [15]): 0.94%; Activity (K562 [16]): inactive; IC50 (Raji): 5.97 µM; Activity (K562 [17]): 3.97%; Activity (K562 [18]): 24.92%; Activity (K562 [19]): 18.07%; IC50 (HL-60): 1.02 µM; Activity (K562 [20]): Active; Activity (K562 [21]): 24.28% |
| O=C1C=C[C@]2(C[C@H](OC(=O)/C=C/c3ccc([N+](=O)[O-])cc3)[C@H](c3ccccc3)O2)O1 | 3.12 µM | 0.64% | 30.42% | 27.84% | 10.2 µM | 0.78% | 29.17% | 11.5 µM | > 100 µM | 13.94% | 81.97% | 3.37% | 7.55 µM | 27.16% | 20.43% | 0.68% | 15.89% | 14.3 µM | 3.87% | 4.48 µM | Activity (K562 [15]): 18.7%; Activity (K562 [16]): Active; IC50 (Raji): 11.8 µM; Activity (K562 [17]): 78.82%; Activity (K562 [18]): 2.81%; Activity (K562 [19]): 18.29%; IC50 (HL-60): 4.32 µM; Activity (K562 [20]): Active; Activity (K562 [21]): 19.98% |
| O=C1C=C[C@]2(C[C@H](O)[C@H](c3ccccc3)O2)O1 | 35.2 µM | 2.84% | 15.18% | 11.56% | 1.01 µM | 6.94% | 17.17% | 35.4 µM | > 100 µM | 87.3% | 7.78% | 1.25% | 11 µM | 13.07% | 1.09% | 1.07% | 2.87% | 1.21 µM | 8.1% | 45.1 µM | Activity (K562 [15]): 0.6%; Activity (K562 [16]): Active; IC50 (Raji): 8.84 µM; Activity (K562 [17]): 3.35%; Activity (K562 [18]): 74.8%; Activity (K562 [19]): 51.44%; IC50 (HL-60): 6.11 µM; Activity (K562 [20]): Active; Activity (K562 [21]): 66.56% |
| O=C1C=C[C@]2(C[C@H](OC(=O)/C=C/c3ccccc3)[C@@H](c3ccccc3)O2)O1 | 14.6 µM | 4.06% | 16.04% | 14.21% | 0.21 µM | 3.27% | 31.55% | 1.15 µM | > 100 µM | 15.88% | 83.35% | 0.09% | 1.65 µM | 28.7% | 28.63% | 0.05% | 59.12% | 20.7 µM | 4.92% | 5.45 µM | Activity (K562 [15]): 25.37%; Activity (K562 [16]): Active; IC50 (Raji): 6.68 µM; Activity (K562 [17]): 79.11%; Activity (K562 [18]): 3.9%; Activity (K562 [19]): 21.08%; IC50 (HL-60): 10 µM; Activity (K562 [20]): Active; Activity (K562 [21]): 23.78% |
| COc1ccc(/C=C/C(=O)O[C@H]2C[C@@]3(C=CC(=O)O3)O[C@@H]2c2ccccc2)cc1 | 23.1 µM | 3.15% | 30.72% | 26.37% | 21.1 µM | 3.58% | 42.64% | 3.64 µM | > 100 µM | 80.32% | 15.35% | 0.96% | 2.22 µM | 36.83% | 1.57% | 0.78% | 11.61% | 1.11 µM | 4.41% | > 100 µM | Activity (K562 [15]): 1.35%; Activity (K562 [16]): inactive; IC50 (Raji): 99.8 µM; Activity (K562 [17]): 14.31%; Activity (K562 [18]): 65.19%; Activity (K562 [19]): 22.36%; IC50 (HL-60): 6.37 µM; Activity (K562 [20]): Active; Activity (K562 [21]): 25.07% |
